Experimental data reported in PMC9136965 (ACS Central Science, 2022).
Converted amounts (≈) assume the structure as drawn. Like-named read-outs stand apart in the source and are kept apart here.

Assays:
B. subtilis 168 = experiment: Cell lytic assay; format: cell-based, Bacillus subtilis; details: B. subtilis 168, LB, 4× MIC, OD600 at 37 °C, n = 3, Figure 5B
Summary of the method: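 B. subtilis 168 cultures exposed to test compounds or reference antibiotics to tell lysis from growth arrest. Triplicate experiments (n = 3); values plotted as means with standard deviation (s.d.).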

B. subtilis 168 cells = experiment: Bright-field microscopy of cell morphology; format: cell-based, Bacillus subtilis; details: B. subtilis 168, bright-field microscopy, Figure 5A

Row | Compound | MIC (M. tuberculosis H37Ra; H37Ra) [µg/mL] | bacteriostatic or lytic action (B. subtilis 168) | MIC (M. tuberculosis H37Ra) [µg/mL] | growth morphology of treated cells (B. subtilis 168 cells)
1 | CN[C@H](CC(C)C)C(=O)N[C@H]1C(=O)N[C@@H](CC(N)=O)C(=O)N[C@H]2C(=O)N[C@H]3C(=O)N[C@H](C(=O)N[C@H](C(=O)O)c4cc(O)cc(O)c4-c4cc3ccc4O)[C@H](O)c3ccc(c(Cl)c3)Oc3cc2cc(c3O[C@@H]2O[C@H](CO)[C@@H](O)[C@H](O)[C@H]2O[C@H]2C[C@](C)(N)[C@H](O)[C@H](C)O2)Oc2ccc(cc2Cl)[C@H]1O [vancomycin] | 2 (≈ 1.38 µM) |  |  | 
2 | complestatin |  | bacteriostatic | >128 | extended and twisted phenotype
3 | corbomycin |  | bacteriostatic |  | extended and twisted phenotype
